Published values from different studies.
≈ marks a conversion by molar mass, not a printed value.

O=c1[nH]c(NCc2ccc(Cl)c(Cl)c2)nc2ncn(CCN3CCOCC3)c12 has an MIC of 16 µg/mL (≈ 37.8 µM) (Lacticaseibacillus casei; microbial growth, agar dilution; 48 h).
With C[C@@H](c1ncncc1F)[C@](O)(Cn1cncn1)c1ccc(F)cc1F the IC50 was 2.69 µM (Acanthamoeba castellanii; parasite growth, resazurin; 96 h).
With COc1cc2ncnc(NN=C3C(=O)Nc4ccc(F)cc43)c2cc1OC the inhibition was 19.2% (ZR75; cell growth or viability; 10 µM).
With Nc1ccc(S(=O)(=O)Nc2ncccn2)cc1 the IC50 was 27.3 µM (Toxoplasma gondii; parasite growth; human Fibroblast; intracellular).
The MIC of Cc1ncc([N+](=O)[O-])n1CCO is reported as over 16 µg/mL (Lacticaseibacillus casei; microbial growth, agar dilution; 48 h).
The inhibition of CCN(CC)CCNC(=O)c1c(C)[nH]c(/C=C2\C(=O)Nc3ccc(F)cc32)c1C is reported as 90.7% (ZR75; cell growth or viability; 30 µM).
With Cc1ccc(C(CS(=O)(=O)c2ccccc2)=NN=C2N=C(c3ccc(Br)cc3)CS2)cc1 the viability was 31.7% (WM 266-4; cell growth or viability, MTT; 100 µM, 48 h).
For CC(C)(C)C1=CC(=NNc2ccc(C#N)cc2)C=C(C(C)(C)C)C1=O, the IC50 was 3.8 µM (Toxoplasma gondii; parasite growth, fluorescence; 5 days, intracellular).
The viability of NC(=S)NN=C(CS(=O)(=O)c1ccccc1)c1ccc(F)cc1 is reported as 31.3% (WM 266-4; cell growth or viability, MTT; 25 µM, 48 h).
NC(=O)c1cccnc1 gave an EC50 of about 1000 µM (tissue relaxation, agonist; rat).
COc1ccc(-c2nc(NN=C3C(=O)Nc4ccccc43)c3ccccc3n2)cc1OC gave an inhibition of 54.9% (ZR75; cell growth or viability; 30 µM).
For Cc1ccc(C(CS(=O)(=O)c2ccccc2)=NNC2=NC(=O)C(=NNc3ccccc3)S2)cc1, the viability was 41.2% (WM 266-4; cell growth or viability, MTT; 25 µM, 48 h).
